Measured values gathered from unrelated publications.
Lines come from different studies, so protocols differ.
Cell line: A2780
Effect on: cell growth or viability

| Compound | technique | time | endpoint | value |
| --- | --- | --- | --- | --- |
| CC[C@@H]1C=CC(=O)O[C@@H]1C[C@@H](O)[C@H](C)[C@H](OC)[C@@H](C)Cc1ccccc1 | MTT | 48 h | GI50 | 81.9 nM |
| COc1ccc(C(=O)O[C@@H]2CN3Cc4c(cc5c(c4OC)OCO5)[C@@]24C=C[C@H](OC)C[C@@H]34)cc1OC | WST-1 |  | IC50 | 6000 nM |
| CC(=O)O[C@H]1C(=O)[C@@]2(C)[C@H]([C@H](OC(=O)c3ccccc3)[C@]3(O)C[C@H](OC(=O)[C@H](O)[C@@H](NC(=O)c4ccccc4)c4ccccc4)C(C)=C1C3(C)C)[C@]1(OC(C)=O)CO[C@@H]1C[C@@H]2O | CCK-8 | 72 h | IC50 | 8.2 nM |
| CC[C@@H]1C=CC(=O)O[C@@H]1C[C@@H](OC)[C@H](C)[C@H](OC)[C@@H](C)Cc1ccc(F)cc1 | MTT | 48 h | GI50 | 1930 nM |
| CC(C)C(=O)Nc1ccc([N+](=O)[O-])c(C(F)(F)F)c1 | CCK-8 | 48 h | IC50 | > 50000 nM |
| Nc1ccn([C@@H]2O[C@H](CO)[C@@H](O)C2(F)F)c(=O)n1 | CCK-8 | 72 h | IC50 | 4.7 nM |
| Cc1ccc2ccc3ccc(C)nc3c2n1.[C-]#[N+]c1ccc(C)cc1.[C-]#[O+].[C-]#[O+].[C-]#[O+].[Re+] | MTT | 24 h | EC50 | 1400 nM |
| CC[C@@H]1C=CC(=O)O[C@@H]1C[C@@H](O)[C@H](C)[C@H](OC)[C@@H](C)Cc1ccc(F)cc1 | MTT | 48 h | GI50 | 215 nM |
| C[C@H]1O[C@@H](n2cc(F)c(=O)[nH]c2=O)[C@H](O)[C@@H]1O | CCK-8 | 48 h | IC50 | > 50000 nM |
| COc1c2c(cc3c1OCO3)[C@]13C=C[C@H](OC)C[C@H]1N(C2)C[C@H]3OC(=O)c1cccc(C)c1 | WST-1 |  | IC50 | > 10000 nM |
| CC[C@]1(O)C[C@H]2CN(CCc3c([nH]c4ccccc34)[C@@](C(=O)OC)(c3cc4c(cc3OC)N(C=O)[C@H]3[C@@](O)(C(=O)OC)[C@H](OC(C)=O)[C@]5(CC)C=CCN6CC[C@]43[C@@H]65)C2)C1 | fluorescence | 72 h | IC50 | 0.22 nM |
| COc1ccc(C(=O)O[C@@H]2CN3Cc4c(cc5c(c4OC)OCO5)[C@@]24C=C[C@H](OC)C[C@@H]34)cc1 | WST-1 |  | IC50 | > 10000 nM |
| CCC[C@H](Nc1nc(-c2ccc(NC(=O)NCC)c(OC)c2)ncc1C)c1cccnc1 | fluorescence | 72 h | IC50 | 54.6 nM |
| Cc1[nH]c2ccccc2c1CCNCc1ccc(/C=C/C(=O)NO)cc1 | crystal violet | 48 h | IC50 | 3.9 nM |
